# ANO1 block: inhibitors of mouse TMEM16A calcium-activated chloride channel; hit rate 1.2% among 310,000; HEK293 TMEM16A/YFP iodide influx fluorescence, ionomycin; normalized B-score (activity score, 25-100; higher = stronger inhibition) at 10 µM; AID 588511;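 active means ratio plate-corrected score three or more library SD toward inhibition, starting fluorescence score within five deviations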;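 further: score derived from kinetic fluorescence span divided by baseline fluorescence per well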
# Target sequence (Q8BHY3 whole entry, looked up): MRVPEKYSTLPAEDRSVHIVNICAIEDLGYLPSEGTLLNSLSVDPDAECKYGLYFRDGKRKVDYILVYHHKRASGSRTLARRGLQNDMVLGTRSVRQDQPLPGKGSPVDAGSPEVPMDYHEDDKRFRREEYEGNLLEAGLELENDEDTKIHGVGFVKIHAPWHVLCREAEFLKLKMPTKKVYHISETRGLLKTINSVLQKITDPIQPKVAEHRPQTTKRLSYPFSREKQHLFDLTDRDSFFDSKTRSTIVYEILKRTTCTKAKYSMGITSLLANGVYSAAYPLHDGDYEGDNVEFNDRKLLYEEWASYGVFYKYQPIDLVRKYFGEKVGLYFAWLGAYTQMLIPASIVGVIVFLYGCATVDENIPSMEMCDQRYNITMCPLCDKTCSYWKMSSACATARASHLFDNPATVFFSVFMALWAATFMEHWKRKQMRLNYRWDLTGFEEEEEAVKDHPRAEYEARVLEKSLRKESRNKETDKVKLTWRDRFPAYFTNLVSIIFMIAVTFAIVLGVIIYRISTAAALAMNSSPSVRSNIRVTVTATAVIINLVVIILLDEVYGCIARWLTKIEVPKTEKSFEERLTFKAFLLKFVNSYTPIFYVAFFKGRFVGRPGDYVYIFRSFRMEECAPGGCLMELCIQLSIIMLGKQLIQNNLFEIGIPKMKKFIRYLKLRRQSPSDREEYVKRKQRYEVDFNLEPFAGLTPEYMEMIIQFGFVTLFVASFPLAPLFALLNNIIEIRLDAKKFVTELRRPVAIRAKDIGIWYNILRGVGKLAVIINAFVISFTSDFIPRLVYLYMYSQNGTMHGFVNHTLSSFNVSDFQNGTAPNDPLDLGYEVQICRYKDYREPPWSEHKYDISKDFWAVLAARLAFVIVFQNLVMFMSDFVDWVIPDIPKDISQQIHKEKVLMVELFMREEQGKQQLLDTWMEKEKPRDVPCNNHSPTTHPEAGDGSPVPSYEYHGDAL
# CHT block: inhibits the human high affinity choline transporter | B-score at 10 µM | AID 488975 | Q9GZV3 | CHT-expressing cells, membrane potential dye, choline response; active compounds read low | hit rate 0.86% among 310,000;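 active means B-score over 3 SD under the library average, and starting fluorescence ratio not unusually high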;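 further: choline stimulus applied at its EC90 after an EC20 pre-addition; B-score computed on integrated fluorescence ratio after choline addition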
# IMP-1 inhibitor: blocks Pseudomonas aeruginosa IMP-1 metallo-beta-lactamase. inhibition, % at 5.6 µM. purified IMP-1, nitrocefin hydrolysis, epi-absorbance fluorescence. hit rate 0.45% among 290,000;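 active means inhibition above the mean plus 3 SD of all compounds in the same screening run, cut at about 4.5% in these data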;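 further: 0% = IMP-1 with DMSO and 100% = DMSO wells lacking enzyme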
#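 Assay system: purified IMP-1; Quantity: IMP-1 0.2 nM before substrate addition; Medium: HEPES buffer pH 7.1 with ZnSO4 and Brij 35; Incubation: 15 min enzyme–compound preincubation, then 25 min nitrocefin reaction, 25 °C; Signal: fluorescence quenching readout, ex 480/em 530 nm; Controls: DMSO with and without IMP-1; Repeats: singlicate testing.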
# VIM-2 inhibitor: inhibitors of Pseudomonas aeruginosa VIM-2 metallo-beta-lactamase; hit rate 0.89% among 290,000; purified VIM-2, nitrocefin hydrolysis, epi-absorbance fluorescence; AID 1527; inhibition, % at 5.6 µM;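 active means inhibition above the mean of all tested compounds plus 3 SD, cutoff set per screening run, cut at about 7.5% in these data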;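 further: red hydrolysis product quenches plate fluorescence so inhibitors raise well fluorescence; 0% = enzyme with DMSO and 100% = DMSO without enzyme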
# ANO1 activ: activators or potentiators of mouse TMEM16A chloride channel; Q8BHY3; HEK293 TMEM16A/YFP-H148Q/I152L, iodide quench fluorescence; active compounds read low; B-score at 10 µM; hit rate 0.3% among 340,000; AID 623877;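 active means fluorescence-ratio B-score plate-corrected deviation score at least 3 library SD below zero, with starting fluorescence score within 5 deviations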;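 further: channel opened by trigger with iodide after compound preincubation; score built on the fluorescence ratio of max minus min over baseline; more negative score means more quench and so TMEM16A activation or potentiation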
# CHT PAM: allosteric activators of human choline transporter CHT. hit rate 0.49% among 310,000. B-score at 10 µM. CHT-expressing cells, membrane potential dye, choline EC20; active compounds read high; LV-AA mutant CHT in HEK293 cells. Q9GZV3;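 active means initial fluorescence not abnormally high and integrated response B-score, plate-corrected, over 3 SD above library mean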
# TMEM16A reconf: TMEM16A (mouse) chloride channel inhibition, re-confirmation. shares compounds with ANO1 block. inhibition, % at 10 µM. hit rate 39% among 2,300. HEK293 TMEM16A/YFP-H148Q, iodide quench fluorescence; ionomycin added to raise cell calcium;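 active means mean duplicate percent inhibition, scaled so buffer wells are 0 and the reference blocker 100, over three buffer SD above buffer mean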
# TMEM16A Ca cntr: alters calcium mobilization in TMEM16A HEK293 cells, counter-screen; shares compounds with ANO1 block; TMEM16A/YFP HEK293, Fluo4 calcium mobilization; calcium response (% of ionomycin), % at 10 µM; hit rate 2% among 2,300;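 active means duplicate-averaged calcium signal over 20% of the ionomycin maximum, relative to buffer baseline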;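 further: each well's signal is peak minus trough fluorescence divided by its pre-addition baseline; 0% = buffer wells and 100% = ionomycin wells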
# Parental YFP cnt: parental YFP-HEK293 iodide quench counter-screen activity. YFP ratio F(max-min)/F0 at 10 µM. shares compounds with ANO1 block. ionomycin. 2,300 tested, under 10 active;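 active means yellow fluorescent protein signal ratio exceeding the buffer control mean by over 5 SD of those controls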;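 further: ratio is mean of duplicate wells from kinetic YFP trace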
# ClC-1 inh: rat ClC-1 inhibition, TMEM16A specificity screen; CHO ClC-1-YFP, iodide influx fluorescence quench; iodide control reads 0, buffer control 100; shares compounds with ANO1 block; 2,300 tested, under 10 active; AID 652236; ratio percent, % at 10 µM;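 active means duplicate-mean ratio percent above the mean of iodide-only control wells, which defines zero, plus 5 of their SD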;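 further: higher percent means stronger block of ClC-1 iodide influx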
# * marks the source's active call; other numbers are inactive results; i = inactive; . = not tested or not shown. Most compounds without a hit are left out; they make up all but 3.4% or so of the library.
SMILES,ANO1 block,CHT block,IMP-1 inhibitor,VIM-2 inhibitor,ANO1 activ,CHT PAM,TMEM16A reconf,TMEM16A Ca cntr,Parental YFP cnt,ClC-1 inh
CN(C)c1ccc(N=Nc2ccccc2C(=O)OCC(=O)NCC2CCCCC2)cc1,100*,i,-4.1,-2.5,i,i,i,i,-0.858,-12.5
Cn1cccc1/C=C1/SC(=S)N(CC(=O)O)C1=O,i,i,-3.6,0.8,i,i,i,i,-0.689,-7.5
CCCCNC(=O)c1sc(=S)n2c1[nH]c(=O)c1ccccc12,100*,i,-0.3,0.3,i,i,56.5%*,i,-0.93,-25.0
COc1cc(C2c3c(oc4ccccc4c3=O)C(=O)N2Cc2ccco2)ccc1O (configuration not stated),25*,i,-1.5,-2.1,i,i,i,i,-0.898,-3.5
O=C(/C=C/c1ccccc1)OCC(=O)c1c[nH]c2ccccc12,.,.,.,.,i,.,.,.,.,.
CCOC(=O)C1=C(COC(=O)c2ccc(OC)c(OC)c2OC)NC(=O)NC1C (configuration not stated),i,i,.,.,i,i,.,.,.,.
CCCCn1c(SCc2nc3ccccc3s2)nc2cc(S(N)(=O)=O)ccc21,25*,i,-0.7,-0.1,i,i,i,i,-0.806,-3.0
Cc1ccc(C(=O)NC(C)c2ccc(F)cc2)cc1 (configuration not stated),i,i,-3.8,-0.9,i,i,.,.,.,.
Cc1ccc(C)n1-n1c(C)nc2sc(-c3ccccc3)cc2c1=O,100*,i,-2.0,-3.5,i,i,i,i,-0.942,2.5
CC1CN(S(=O)(=O)c2ccc(Cl)c(S(=O)(=O)N3CC(C)OC(C)C3)c2)CC(C)O1 (configuration not stated),100*,i,-1.0,-1.4,i,i,i,i,-0.739,-1.0
CNC(=O)CN(c1cc(C)ccc1OC)S(=O)(=O)c1ccc(C)cc1,i,i,-1.0,1.4,i,i,.,.,.,.
CN1C[C@@H]2[C@@H]3C(=O)N(Cc4ccccc4)C(=O)[C@@H]3[C@](Cc3ccccc3)(C1=O)N2C(=O)c1ccc(Br)cc1,.,.,.,.,i,.,.,.,.,.
Cc1ccc(SC[C@H](C)CN2CC[C@H](C(C)(C)C)CCC2=O)cc1,100*,i,-3.2,-1.2,i,i,38.0%*,i,-0.894,-0.5
CC(=O)N1CCN=C1SCc1cccc(C)c1,i,i,-1.4,-1.6,i,i,.,.,.,.
COc1ccccc1C(=O)NCCC(=O)NCc1ccccn1,.,.,.,.,i,.,.,.,.,.
CSc1ccccc1-c1nnc(-c2ccc(C)cc2)o1,25*,i,0.7,2.1,i,i,i,i,-1.2,3.0
NNC(=O)[C@H](Cc1ccccc1)NC(=O)NCCc1ccccc1,i,i,-3.0,-0.2,i,i,.,.,.,.
Nc1nc(-c2ccccc2)c(-c2ccccc2)n1N,i,i,1.6,-0.1,i,i,i,i,-1.16,-9.5
COc1ccccc1CCNC(=O)C(=O)NCC1OCCN1S(=O)(=O)c1ccc2c(c1)OCCO2 (configuration not stated),i,i,-1.7,-1.5,i,i,.,.,.,.
COc1ccc(CN2CCN(c3ncnc4scc(-c5ccc(F)cc5)c34)CC2)cc1,i,i,-1.1,-1.3,i,i,.,.,.,.
O=C(c1ccc(N2CCN(C(=O)c3ccccc3Br)CC2)cc1)c1cccc(F)c1,100*,i,-7.1,-1.0,i,i,17.0%*,i,-1.04,-10.0
O=C(Nc1ccc(Cl)cc1-c1nc2ccccc2s1)c1ccco1,i,i,-0.5,-0.5,i,i,i,i,-0.925,5.5
CC(=O)Oc1ccc(-c2csc(Nc3cccnc3)n2)cc1,i,i,1.7,0.9,i,i,.,.,.,.
c1ccc(CN2CCN(c3ncnc4c3[nH]c3ccccc34)CC2)cc1,100*,i,-0.2,2.6,i,i,19.0%*,i,-0.992,-24.5
CC(NC(=O)CN1C(=O)NC2(CCCCC2)C1=O)c1ccc(S(N)(=O)=O)cc1 (configuration not stated),.,.,.,.,i,.,.,.,.,.
SMILES,ANO1 block,CHT block,IMP-1 inhibitor,VIM-2 inhibitor,ANO1 activ,CHT PAM,TMEM16A reconf,TMEM16A Ca cntr,Parental YFP cnt,ClC-1 inh
COc1ccc(N2CCN(c3oc(Cc4cccc5ccccc45)nc3C#N)CC2)cc1,i,i,-1.5,-0.1,i,i,.,.,.,.
COc1ccc(NC(=O)CCN2C(=O)c3ccccc3S2(=O)=O)c(OC)c1,i,i,-3.4,-0.2,i,i,.,.,.,.
Cc1cc(Nc2ccccc2Cl)c2ccccc2n1,i,i,.,.,i,i,.,.,.,.
CN(C(=O)OC(C)(C)C)c1ccc(-c2nc3ccccc3s2)cc1,25*,i,.,.,i,i,24.5%*,i,-1.36,-8.5
COc1cc(CNS(=O)(=O)c2ccc3c(c2)CC(C)N3C(=O)C2CCC2)cc(OC)c1OC (configuration not stated),25*,i,-3.9,-1.9,i,i,i,i,-1.05,-13.0
CCCCCn1c(=N)c(S(=O)(=O)c2ccc(Cl)cc2)cc2c(=O)n3cccc(C)c3nc21,i,i,-3.7,0.5,i,i,.,.,.,.
COC(=O)C1=CN(CC2CCCO2)C=C(C(=O)OC)C1c1ccsc1 (configuration not stated),100*,i,-1.5,-0.9,i,i,i,i,-1.07,-15.0
Cc1cc(C)nc(SCc2nc3nc(C)cc(C)n3c2Br)n1,i,i,-0.4,7.0,i,i,.,.,.,.
CCOC(=O)c1c(-c2cccs2)csc1NC(C)=O,i,i,-2.6,-0.5,i,i,.,.,.,.
Cc1nn(-c2ccc(Cl)cc2)c2[nH]c(CCl)cc(=O)c12,100*,-9.41*,-0.6,0.1,i,i,45.5%*,i,-1.02,-10.5
O=C(Nc1cccnc1)c1ccc(Cl)c(S(=O)(=O)N2CCc3ccccc32)c1,100*,i,-0.6,-1.7,i,i,17.5%*,i,-0.959,-5.0
O=C(CCc1ccc(S(=O)(=O)N2CCOCC2)cc1)Oc1ccccc1,25*,i,0.7,1.6,i,i,i,i,-1.23,-1.0
CC(=O)N/C(=C\c1ccccc1)C(=O)OCC(=O)NC1CCS(=O)(=O)C1 (configuration not stated),.,.,.,.,i,.,.,.,.,.
COC(=O)c1ccc(NC(=O)CSc2nc(=O)n3cccc(C)c3n2)cc1,i,i,.,.,i,i,.,.,.,.

# Source: PubChem BioAssay
